The list is not random: actives were taken first. Their share in the collection is about 9.4%.
T cruzi repl = inhibitors of intracellular T. cruzi growth, primary screen, luminescence, NIH3T3 host cells | T. cruzi beta-gal in NIH3T3, 90 h | inhibition, % (concentration not given with the values) | 300,000 compounds, 1.4% hits;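 active = mean inhibition across valid replicates above about 55%, limit read from the data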;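 also: signal also drops with host cell toxicity which is not excluded here; 0% = plate median of DMSO wells and 100% = zero luminescence signal; higher percent means less beta-gal luminescence so fewer parasites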
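compound dosing = single 50 nL compound addition per well in DMSO | material = NIH/3T3 host cells with β-galactosidase reporter T. cruzi | input = 5,000 host fibroblasts per well | timing = ≥90 h infection period, 3 h prior cell attachment | read-out basis = percent inhibition of parasite-derived β-gal signal | detection = GalScreen β-gal luminescence, detergent lysis, 60 min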
Beta cell apopt = inhibitors of cytokine-induced beta cell apoptosis, primary screen, luminescence; INS-1E cytokine-induced death, ATP luminescence, 48 h; percent of positive-control rescue, neutral wells zero; protection from apoptosis, % (test concentration not listed); 300,000 compounds, 0.8% hits;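 active = Every replicate reaches about 75%, or at least half do and their mean reaches it too, limit read from the data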;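 also: 0% = cytokine-treated negative control wells and 100% = positive control rescue; higher means more ATP so stronger rescue from cytokine killing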
CSC inhib = cancer stem cell viability inhibitors, primary screen, luminescence | cancer stem cell-like cells viability | inhibition, % at 7.5 µM | 300,000 compounds, 1.1% hits | AID 2717, 2010; in the data active = inhibition above about 75%; tested in HMLE shEcad cells
Lmaj promast = Leishmania major promastigote growth inhibition, primary screen; Leishmania major promastigotes, resazurin fluorescence viability; inhibition, % at 10 µM; 200,000 compounds, 9% hits; AID 1063, 2008; in the data active = inhibition above about 50%;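 also: promastigotes grown with compound for 44 hours at 28 °C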
SKKanGAS inh = S. pyogenes SKKanGAS growth inhibitors in kanamycin, primary screen, streptokinase expression inhibitor project, SKKanGAS strain, BacTiter-Glo luminescence; inhibition, % at 7.5 µM; 6 h; 300,000 compounds, 1.3% hits; AID 1662, 2009;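 active = mean replicate score, as percent of positive control median, at least 50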;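 also: strain carries kanamycin resistance gene driven by streptokinase promoter and grows in 40 µg/ml kanamycin; loss of luminescence reflects streptokinase promoter inhibition or plain growth inhibition; 0% = median of DMSO wells and 100% = positive control at its reference dose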
Mdm2 MdmX PPI = inhibitors of human Mdm2-MdmX association, primary screen, cell-based, luminescence, split luciferase, SaOS-2, uHTS; AID 485346, 2010; inhibition, % at 8 µM; SaOS-2 split-luciferase Mdm2/MdmX complementation; 330,000 compounds, 3% hits; Protein Mdm4 (Homo sapiens) + E3 ubiquitin-protein ligase Mdm2 (Homo sapiens), …;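 active = inhibition of at least 50% at 8 µM in the primary screen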
Target sequence (O15151 whole entry, looked up): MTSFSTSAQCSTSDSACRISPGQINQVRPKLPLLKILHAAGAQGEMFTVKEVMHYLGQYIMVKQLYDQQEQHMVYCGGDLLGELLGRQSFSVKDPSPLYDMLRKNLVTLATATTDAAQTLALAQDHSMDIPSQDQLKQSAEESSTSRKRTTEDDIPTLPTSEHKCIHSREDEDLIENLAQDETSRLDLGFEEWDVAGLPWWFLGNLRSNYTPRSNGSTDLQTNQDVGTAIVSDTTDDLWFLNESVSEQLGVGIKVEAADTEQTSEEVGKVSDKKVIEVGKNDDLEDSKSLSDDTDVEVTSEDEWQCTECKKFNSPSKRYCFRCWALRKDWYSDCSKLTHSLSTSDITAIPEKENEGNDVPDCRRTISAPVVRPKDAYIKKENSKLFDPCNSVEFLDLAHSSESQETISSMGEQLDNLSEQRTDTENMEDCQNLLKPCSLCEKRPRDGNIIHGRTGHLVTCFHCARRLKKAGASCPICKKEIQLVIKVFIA
Target sequence (Q00987 whole entry, looked up): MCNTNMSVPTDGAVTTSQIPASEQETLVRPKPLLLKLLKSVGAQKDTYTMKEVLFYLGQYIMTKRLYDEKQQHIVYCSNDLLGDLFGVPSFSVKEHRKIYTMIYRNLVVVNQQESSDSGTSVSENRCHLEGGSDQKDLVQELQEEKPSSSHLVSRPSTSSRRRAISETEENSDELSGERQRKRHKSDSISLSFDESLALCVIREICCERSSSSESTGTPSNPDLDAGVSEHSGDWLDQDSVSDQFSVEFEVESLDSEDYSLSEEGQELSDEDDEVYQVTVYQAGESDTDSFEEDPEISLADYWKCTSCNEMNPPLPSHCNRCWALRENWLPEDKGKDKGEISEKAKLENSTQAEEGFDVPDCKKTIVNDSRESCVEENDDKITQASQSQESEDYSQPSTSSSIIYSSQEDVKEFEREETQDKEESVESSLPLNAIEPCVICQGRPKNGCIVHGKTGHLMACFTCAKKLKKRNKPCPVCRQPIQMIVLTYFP
* marks the source's active call; other numbers are inactive results; ? = inconclusive; nt = not tested or not shown.

SMILES | T cruzi repl | Beta cell apopt | CSC inhib | Lmaj promast | SKKanGAS inh | Mdm2 MdmX PPI
COCC(C)NC(=O)c1oc2c(c1C)C1(CCC2)SCCS1 (stereo not given) | 17 | -12 | 42 | 2 | -3 | 5
CCOc1ccc(NCc2nnc(SCC(=O)Nc3nc(-c4ccccc4)cs3)n2-c2ccccc2)cc1 | 11 | 7 | -9 | 95* | -4 | 36
COc1ccc(CN2CCN(C(=O)c3ccc(S(=O)(=O)NCc4ccco4)cc3)CC2)cc1 | nt | nt | nt | nt | nt | 5
COc1ccccc1N1CCN(C(=O)CSc2ccccc2)CC1 | -4 | -6 | -1 | 3 | 3 | -28
COc1cccc(-n2c(CN3CCN(c4ccccc4)CC3)nc3ccc([N+](=O)[O-])cc3c2=O)c1 | 35 | 0 | -5 | 63* | 14 | -14
CN1C(c2ccc(F)cc2)=CS/C1=C(/C#N)c1nnc(N2CCOCC2)n1-c1ccccc1 | 21 | 2 | 30 | 56* | -6 | -6
CCNC(=S)Nc1cc(OC)c(NC(=O)c2ccco2)cc1OC | 0 | nt | -22 | -3 | 0 | -37
CC(=O)C(=Nc1ccc(Cl)cc1Cl)NNc1cccc(Cl)c1 | 46 | 4 | -12 | 25 | 52* | -7
Cc1ccc(-c2nc3ncccc3o2)cc1NC(=O)c1ccc([N+](=O)[O-])o1 | 49 | 27 | 75 | nt | 32 | 44
Cc1ccc([N+](=O)[O-])c(OCCCN2CCCCCC2)c1 | -7 | 10 | -1 | 98* | -22 | 21
C(=N\Nc1nc2ccccc2[nH]1)/c1ccc2ncccc2c1 | 35 | nt | 79* | nt | -7 | -78
Cc1cccc(-n2cc(CNCCN3CCOC3=O)c(-c3cccc(F)c3)n2)c1 | -6 | -7 | -3 | 11 | 10 | -5
O=C1OCC(CO)(CO)N=C1NNc1ccc(Cl)c(Cl)c1 | 4 | 0 | 12 | 100* | 2 | 11
CCN(CC(=O)NCc1ccncc1)S(=O)(=O)c1ccc(OC)cc1 | 5 | -4 | -16 | nt | 2 | 8
CCn1c(=N)n(CC(=O)c2ccc(OC)cc2)c2ccccc21 | nt | -1 | 5 | 95* | -2 | -1
COc1ccc(OCC(O)CN2CCC(CN3C(=O)c4cccc5cccc(c45)C3=O)CC2)cc1 (stereo not given) | 33 | 12 | 6 | nt | 4 | 19
CC(C)c1ccc(NC2CCCN(C(=O)c3ccoc3)C2)cc1 (stereo not given) | 7 | -4 | 25 | nt | 3 | -14
COC(=O)C1=C(C)NC(C)=C(C(=O)OC)C1c1ccc(-c2cc(Cl)ccc2Cl)o1 | 27 | -9 | nt | 7 | ? | -24
CC(=O)c1cccc(S(=O)(=O)N2CCCC(c3nc4c(nnn4Cc4cccc(Cl)c4)c(=O)[nH]3)C2)c1 (stereo not given) | -2 | -10 | -3 | nt | 25 | 16
O=C(O)c1ccc2cccnc2c1O | 2 | 3 | 5 | nt | -10 | 4
O=S(=O)(Nc1ccc(O)c2ccccc12)c1ccc(Br)cc1 | 34 | nt | 36 | nt | 8 | 44
CCOC(=O)c1nn(-c2ccccc2Cl)c(=O)cc1OCC(=O)Nc1cccc(OC)c1 | -8 | 5 | 5 | nt | 53* | 44
COc1cccc(/C=N/NC(=O)c2ccc(=O)n(C)c2)c1O | -17 | 49 | nt | 81* | -4 | -8
O=C(CSC(=S)N1CCCC1)c1cc(Br)cc(Br)c1O | -10 | 0 | -19 | 95* | 14 | -12
CC1(C)C(c2ccccc2)=NC(c2ccc(Br)cc2)N1O (stereo not given) | -27 | -2 | -2 | -8 | -10 | 21
SMILES | T cruzi repl | Beta cell apopt | CSC inhib | Lmaj promast | SKKanGAS inh | Mdm2 MdmX PPI
COC(=O)c1ccc(NC(=S)Nc2ccccc2)cc1 | -45 | -6 | 8 | 14 | 0 | -7
O=C(Nc1nccs1)c1ccc(-c2ccc(F)c(Cl)c2)o1 | 17 | 2 | 17 | nt | 75* | -28
CN(C(=O)CSc1nc2sc3c(c2c(=O)n1C)CCC3)C1CCS(=O)(=O)C1 (stereo not given) | nt | 13 | nt | nt | nt | -11
CCOc1ccc(OCCC(=O)NNC(=O)c2cc(OC)c(OC)c(OC)c2)cc1 | -8 | -1 | 3 | nt | 1 | 23
Nc1cc([N+](=O)[O-])ccc1O | 6 | nt | -2 | 98* | 1 | -9
CN1CCC(=C(c2ccc(Cl)cc2)c2ccccn2)CC1 | 69* | 2 | -9 | nt | -1 | -6
CC(=O)N1CCN(S(=O)(=O)c2ccc(C)cc2)C1c1ccc(N(C)C)cc1 (stereo not given) | 7 | 3 | -1 | 2 | -3 | 11
CC1CCC(C(C)C)C(OCC(O)C[N+]2(C)CCCCC2)C1 (stereo not given) | 2 | nt | -15 | -5 | -12 | 15
COc1ccc(-c2csc(N3C(=O)C4C5c6ccccc6C(c6ccccc65)C4C3=O)n2)cc1 (stereo not given) | 15 | -1 | 0 | 60* | -1 | 34
CCOc1ccc(/C=N/NC(=O)c2ccc(Cn3cc(Br)cn3)o2)cc1 | -1 | -1 | -1 | 59* | -3 | -42
C/C(N)=C(/C#N)C(=O)CSc1nc2cc(Cl)ccc2c(=O)n1Cc1ccco1 | 59* | -15 | 31 | -2 | 61* | 19
COc1ccccc1/C=N/NC(=O)CN(C1=NS(=O)(=O)c2ccccc21)c1ccccc1 | -1 | -2 | -28 | 45 | 1 | 0
O=[N+]([O-])c1cccc(-c2ccc(/C=N/NC(=S)Nc3ccccc3)o2)c1 | 56* | 10 | 26 | 59* | 14 | 18
CCOC(=O)c1oc2ccccc2c1NC(=O)CN1CCOCC1 | -4 | 2 | 7 | 7 | 4 | 16
COc1cccc(C(=O)N2CCN=C2SC)c1 | -18 | -3 | -21 | -5 | 1 | 3
CCc1ccc(C2NC(=O)c3ccccc3O2)cc1 (stereo not given) | -10 | -8 | -1 | nt | ? | 11
COc1ccc(CC(=O)Nc2cc3oc4ccccc4c3cc2OC)cc1 | 32 | 7 | 52 | 6 | -13 | -166
CCN(CC)S(=O)(=O)c1ccc(NC(=O)c2cc(-c3ccccc3)nc3ccccc23)cc1 | 25 | 6 | 7 | 2 | 9 | 9
COC(=O)c1ccc(NC(=O)N(c2ccccc2)c2ccccc2)cc1 | 3 | 0 | -24 | nt | -3 | 13
COc1ccc(C2CCN(CC(=O)N(C)C)CC2O)cc1 (stereo not given) | -21 | -1 | 9 | -5 | -7 | 5

Screening data: PubChem, several laboratories
